Measured values from ChEMBL document CHEMBL1275259, “In vitro antituberculosis activities of ACH-702, a novel isothiazoloquinolone, against quinolone-susceptible and quinolone-resistant isolates” (Antimicrob Agents Chemother, 2010).
In brackets after ≈: the same amount, converted by molar mass.

Key:
[1] = system: Mycobacterium tuberculosis; assay: Antimicrobial activity against extensively drug-resistant Mycobacterium tuberculosis isolate 16; type: functional
How it was run: (§1)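 Broth microdilution MIC in modified 7H10 broth (pH 6.6). Drugs dissolved in DMSO at 1 mg/ml, then serially diluted. Isolates grown 5 to 10 days at 37°C on a rotary shaker, diluted to 100 Klett units and frozen. Final inoculum about 6 × 10^4 CFU/ml (range 1.2 × 10^4 to 2.6 × 10^5). Duplicate wells, sealed, read after about 21 days at 37°C in ambient air.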

DNA gyrase subunit A [2] = biological target: DNA gyrase subunit A (Mycobacterium tuberculosis, UniProt P9WG47, A90V); assay: Inhibition of DNA supercoiling activitysof Mycobacterium tuberculosis DNA gyrase subunit A A90V mutant
[3] = system: Mycobacterium tuberculosis; assay: Antimicrobial activity against extensively drug-resistant Mycobacterium tuberculosis isolate 18; type: functional; how it was run: as §1
[4] = system: Mycobacterium tuberculosis; assay: Antimicrobial activity against streptomycin-resistant Mycobacterium tuberculosis isolate 8; type: functional; how it was run: as §1
[5] = system: Mycobacterium tuberculosis; assay: Antimicrobial activity against multidrug-resistant Mycobacterium tuberculosis isolate 9; type: functional; how it was run: as §1
[6] = system: Mycobacterium tuberculosis; assay: Antimicrobial activity against quinolone-resistant Mycobacterium tuberculosis isolate 10; type: functional; how it was run: as §1
[7] = system: Mycobacterium tuberculosis; assay: Antimicrobial activity against isoniazid-resistant Mycobacterium tuberculosis isolate 15; type: functional; how it was run: as §1
[8] = system: Mycobacterium tuberculosis; assay: Antimicrobial activity against quinolone-resistant Mycobacterium tuberculosis isolate 12; type: functional; how it was run: as §1
[9] = system: Mycobacterium tuberculosis; assay: Antimicrobial activity against multidrug drug-resistant Mycobacterium tuberculosis isolate 20; type: functional; how it was run: as §1
[10] = system: Mycobacterium tuberculosis; assay: Antimicrobial activity against quinolone-resistant Mycobacterium tuberculosis isolate 11; type: functional; how it was run: as §1
[11] = system: Mycobacterium tuberculosis; assay: Antimicrobial activity against extensively drug-resistant Mycobacterium tuberculosis isolate 17; type: functional; how it was run: as §1
DNA gyrase subunit A [12] = biological target: DNA gyrase subunit A (Mycobacterium tuberculosis, UniProt P9WG47, D94G); assay: Inhibition of DNA supercoiling activity of Mycobacterium tuberculosis DNA gyrase subunit A D94G mutant
[13] = system: Mycobacterium tuberculosis; assay: Antimicrobial activity against multidrug-resistant Mycobacterium tuberculosis isolate 19; type: functional; how it was run: as §1

SMILES	MIC [1] [µg/mL]	IC50 (DNA gyrase subunit A [2]) [µM]	MIC [3] [µg/mL]	MIC [4] [µg/mL]	MIC [5] [µg/mL]	MIC [6] [µg/mL]	MIC [7] [µg/mL]	MIC [8] [µg/mL]	MIC [9] [µg/mL]	MIC [10] [µg/mL]	MIC [11] [µg/mL]	IC50 (DNA gyrase subunit A [12]) [µM]	MIC [13] [µg/mL]
COc1c(N2CC[C@@H](C(C)(C)N)C2)c(F)cc2c(=O)c3c(=O)[nH]sc3n(C3CC3)c12	0.5 (≈ 1.16 µM)	4.6	0.125 (≈ 0.289 µM)	0.25 (≈ 0.578 µM)	0.06 (≈ 0.139 µM)	0.125 (≈ 0.289 µM)	0.06 (≈ 0.139 µM)	1 (≈ 2.31 µM)	0.03 (≈ 0.0694 µM)	0.25 (≈ 0.578 µM)	1 (≈ 2.31 µM)	7.9	0.03 (≈ 0.0694 µM)
COc1c(N2CCNC(C)C2)c(F)cc2c(=O)c(C(=O)O)cn(C3CC3)c12 (stereo unspecified) [GATIFLOXACIN]		28										44	
NNC(=O)c1ccncc1 [ISONIAZID]	1 (≈ 7.29 µM)		2 (≈ 14.6 µM)	0.125 (≈ 0.911 µM)	4 (≈ 29.2 µM)	0.03 (≈ 0.219 µM)	> 8	0.03 (≈ 0.219 µM)	2 (≈ 14.6 µM)	0.03 (≈ 0.219 µM)	1 (≈ 7.29 µM)		2 (≈ 14.6 µM)
C[C@H]1COc2c(N3CCN(C)CC3)c(F)cc3c(=O)c(C(=O)O)cn1c23 [LEVOFLOXACIN]		> 300										> 300	
COc1c(N2C[C@@H]3CCCN[C@@H]3C2)c(F)cc2c(=O)c(C(=O)O)cn(C3CC3)c12 [MOXIFLOXACIN]	1 (≈ 2.49 µM)		1 (≈ 2.49 µM)	0.06 (≈ 0.149 µM)	0.06 (≈ 0.149 µM)	> 8	0.06 (≈ 0.149 µM)	8 (≈ 19.9 µM)	0.03 (≈ 0.0747 µM)	4 (≈ 9.96 µM)	2 (≈ 4.98 µM)		0.03 (≈ 0.0747 µM)
CO[C@H]1/C=C/O[C@@]2(C)Oc3c(C)c(O)c4c(O)c(c(/C=N/N5CCN(C)CC5)c(O)c4c3C2=O)NC(=O)/C(C)=C\C=C\[C@H](C)[C@H](O)[C@@H](C)[C@@H](O)[C@@H](C)[C@H](OC(C)=O)[C@@H]1C [RIFAMPIN]	8 (≈ 9.72 µM)		8 (≈ 9.72 µM)	0.008 (≈ 0.00972 µM)	64 (≈ 77.8 µM)	0.004 (≈ 0.00486 µM)	0.002 (≈ 0.00243 µM)	0.004 (≈ 0.00486 µM)	16 (≈ 19.4 µM)	0.03 (≈ 0.0365 µM)	8 (≈ 9.72 µM)		64 (≈ 77.8 µM)
CN[C@@H]1[C@H](O[C@H]2[C@H](O[C@H]3[C@H](O)[C@@H](O)[C@H](N=C(N)N)[C@@H](O)[C@@H]3N=C(N)N)O[C@@H](C)[C@]2(O)C=O)O[C@@H](CO)[C@H](O)[C@H]1O [STREPTOMYCIN]					32 (≈ 55 µM)								
